The record followed here is ChEMBL document CHEMBL3297693, “Novel 3-arylfuran-2(5H)-one-fluoroquinolone hybrid: design, synthesis and evaluation as antibacterial agent” (Bioorg Med Chem, 2014).

Converted amounts (≈) assume the structure as drawn. Bounds are passed on as bounds.

Test [1] relates to Staphylococcus aureus. The test is described as follows: Antimicrobial activity against […] Staphylococcus aureus ATCC 25923 after 8 to 10 hrs by MTT proliferation assay. The class given is functional. The essentials: (§1)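 Broth microdilution in LB medium in 96-well plates, inoculum about 10⁵ cfu/mL, serially diluted compounds, sterile medium as blank control. MTT (3 mg/mL in PBS) added, then 4–5 h at room temperature. Dye extracted with SDS lysis buffer (10% SDS, 5% isopropanol, pH about 3.5) for 8–10 h at room temperature. Absorbance read at 570 nm, control OD 1.0–2.0. MIC₅₀ reported.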
In general terms: Tetrazolium dyes change colour on reduction, which living cells bring about.

Test [2] deals with Escherichia coli. The test is described as follows: Antimicrobial activity against multiple drug-resistant Escherichia coli ATCC 35218 after 8 to 10 hrs by MTT proliferation assay. Format: functional. The essentials: as §1
Test [3] deals with Bacillus subtilis. The test is described as follows: Antimicrobial activity against tetracycline-resistant Bacillus subtilis ATCC 6633 after 8 to 10 hrs by MTT proliferation assay. The class given is functional. The essentials:
as §1

Test [4] has as its target DNA gyrase (Escherichia coli, UniProt P0AES4+P0AES6). The test is described as follows: Inhibition of Escherichia coli DNA gyrase assessed as reduction in enzyme-mediated DNA supercoiling using relaxed pBR322 substrate incubated for 60 mins by electrophoresis method. Format: protein-complex assay.
Test [5] is described as follows: Inhibition of Staphylococcus aureus TyrRS expressed in Escherichia coli assessed as tRNA aminoacylation pre-incubated for 10 mins using Escherichia coli MRE600 tRNA and L-[ring-3,5-3H]tyrosine by liquid scintillation counting. The essentials: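 S. aureus TyrRS overexpressed in E. coli and purified to about 98% (SDS–PAGE). Enzyme (0.2 nM) preincubated with inhibitor range 10 min at room temperature, then prewarmed mix added at 37 °C. Aliquots quenched in cold 7% TCA, filtered, scintillation counted. Kept linear, under 50% tRNA acylation.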

As a reminder, the MIC50 is the lowest concentration that inhibits either 50% of growth or 50% of the strains tested, depending on the study. For the molecule `O=C1OCC(OCCN2CCN(c3cc4c(cc3F)c(=O)c(C(=O)O)cn4C3CC3)CC2)=C1c1ccc(Br)cc1`, the MIC50 in test [1] turned out to be 8.5 µg/mL (≈ 13.9 µM); in test [2] it was 3.8 µg/mL (≈ 6.2 µM); in test [3] it was 2.6 µg/mL (≈ 4.25 µM).

On to `O=C1OCC(OCCN2CCN(c3cc4c(cc3F)c(=O)c(C(=O)O)cn4-c3ccc(F)cc3)CC2)=C1c1ccc(Br)cc1`, for which the MIC50 came out at 11.1 µg/mL (≈ 16.7 µM) in test [1], 4.2 µg/mL (≈ 6.3 µM) in test [2] and 2.9 µg/mL (≈ 4.35 µM) in test [3].

As a reminder, the IC50 is the point on the concentration scale where inhibition reaches its midpoint. As for `O=C1OCC(OCCN2CCN(c3cc4c(cc3F)c(=O)c(C(=O)O)cn4C3CC3)CC2)=C1c1ccccc1F`, the MIC50 in test [1] is 0.19 µg/mL (≈ 0.344 µM); in test [2], 0.11 µg/mL (≈ 0.199 µM); in test [3], 0.09 µg/mL (≈ 0.163 µM). Also, the figures for the half-inhibitory concentration (IC50) in test [4] and in test [5] were 1150 nM and 120 nM, respectively.

For the molecule `CCn1cc(C(=O)O)c(=O)c2cc(F)c(N3CCN(CCOC4=C(c5cccc(Cl)c5)C(=O)OC4)CC3)nc21`, the MIC50 in test [1] amounted to 8.7 µg/mL (≈ 15.6 µM); in test [2] it was 2.9 µg/mL (≈ 5.21 µM); in test [3] it was 15.3 µg/mL (≈ 27.5 µM).

As for `O=C1OCC(OCCN2CCN(c3cc4c(cc3F)c(=O)c(C(=O)O)cn4-c3ccc(F)cc3)CC2)=C1c1ccc(F)cc1`, the figures for the MIC50 in test [1], in test [2] and in test [3] were 0.34 µg/mL (≈ 0.561 µM), 1.1 µg/mL (≈ 1.82 µM) and 0.2 µg/mL (≈ 0.33 µM), respectively.

As to `O=C(O)c1cn(C2CC2)c2cc(N3CCNCC3)c(F)cc2c1=O` [CIPROFLOXACIN], the MIC50 was found to be 6.82 µg/mL (≈ 20.6 µM) in test [1], 5.65 µg/mL (≈ 17.1 µM) in test [2] and 2.7 µg/mL (≈ 8.15 µM) in test [3].

For the molecule `O=C1OCC(OCCN2CCN(c3cc4c(cc3F)c(=O)c(C(=O)O)cn4-c3ccc(F)cc3)CC2)=C1c1ccccc1Cl`, the MIC50 in test [1] was 0.25 µg/mL (≈ 0.402 µM); in test [2], 0.72 µg/mL (≈ 1.16 µM); in test [3], 0.37 µg/mL (≈ 0.595 µM). In addition, the IC50 in test [4] is 4050 nM; in test [5], 6370 nM.

With `CCn1cc(C(=O)O)c(=O)c2cc(F)c(N3CCN(CCOC4=C(c5ccccc5Cl)C(=O)OC4)CC3)cc21`, the MIC50 in test [1] was 0.43 µg/mL (≈ 0.773 µM); in test [2], 2.5 µg/mL (≈ 4.5 µM); in test [3], 0.9 µg/mL (≈ 1.62 µM).

Take `CCn1cc(C(=O)O)c(=O)c2cc(F)c(N3CCN(CCOC4=C(c5ccc(Br)cc5)C(=O)OC4)CC3)cc21`: the MIC50 is 21.6 µg/mL (≈ 36 µM) in test [1], 13.5 µg/mL (≈ 22.5 µM) in test [2] and over 25 µg/mL in test [3].

Turning to `Cc1ccc(C2=C(OCCN3CCN(c4cc5c(cc4F)c(=O)c(C(=O)O)cn5-c4ccc(F)cc4)CC3)COC2=O)cc1`, the MIC50 in test [1] is 0.45 µg/mL (≈ 0.748 µM); in test [2] it was 2 µg/mL (≈ 3.32 µM); in test [3], 0.82 µg/mL (≈ 1.36 µM).

With `CCn1cc(C(=O)O)c(=O)c2cc(F)c(N3CCN(CCOC4=C(c5ccccc5F)C(=O)OC4)CC3)nc21`, the MIC50 in test [1] was 2.6 µg/mL (≈ 4.81 µM); in test [2] it was 2.6 µg/mL (≈ 4.81 µM); in test [3], 1.6 µg/mL (≈ 2.96 µM).

For the molecule `CCn1cc(C(=O)O)c(=O)c2cc(F)c(N3CCN(CCOC4=C(c5cccc(Br)c5)C(=O)OC4)CC3)nc21`, the MIC50 in test [1] was found to be 13.1 µg/mL (≈ 21.8 µM); in test [2], 12.2 µg/mL (≈ 20.3 µM); in test [3], 4.7 µg/mL (≈ 7.81 µM).

On to `CCn1cc(C(=O)O)c(=O)c2cc(F)c(N3CCN(CCOC4=C(c5ccccc5)C(=O)OC4)CC3)cc21`, for which the MIC50 in test [1] is 18.9 µg/mL (≈ 36.2 µM); in test [2], over 25 µg/mL; in test [3] it was 16.6 µg/mL (≈ 31.8 µM).

For `CCn1cc(C(=O)O)c(=O)c2cc(F)c(N3CCN(CCOC4=C(c5ccccc5)C(=O)OC4)CC3)nc21`, the MIC50 is 6.8 µg/mL (≈ 13 µM) in test [1], 5.6 µg/mL (≈ 10.7 µM) in test [2] and 12.6 µg/mL (≈ 24.1 µM) in test [3].

`O=C1OCC(OCCN2CCN(c3cc4c(cc3F)c(=O)c(C(=O)O)cn4-c3ccc(F)cc3)CC2)=C1c1cccc(Cl)c1`: the MIC50 was 0.44 µg/mL (≈ 0.707 µM) in test [1], 0.89 µg/mL (≈ 1.43 µM) in test [2] and 0.75 µg/mL (≈ 1.21 µM) in test [3].

Turning to `O=C1OCC(OCCN2CCN(c3cc4c(cc3F)c(=O)c(C(=O)O)cn4C3CC3)CC2)=C1c1ccccc1`, the MIC50 in test [1] turned out to be 0.64 µg/mL (≈ 1.2 µM); in test [2], 1 µg/mL (≈ 1.87 µM); in test [3], 0.23 µg/mL (≈ 0.431 µM). Besides, the concentration for half-maximal inhibition (IC50) was 5770 nM in test [4] and 7120 nM in test [5].

Regarding `O=C1OCC(OCCN2CCN(c3cc4c(cc3F)c(=O)c(C(=O)O)cn4-c3ccc(F)cc3)CC2)=C1c1ccccc1`, the MIC50 was 0.69 µg/mL (≈ 1.17 µM) in test [1], 1.2 µg/mL (≈ 2.04 µM) in test [2] and 0.6 µg/mL (≈ 1.02 µM) in test [3].

As for `CCn1cc(C(=O)O)c(=O)c2cc(F)c(N3CCN(CCOC4=C(c5ccc(Cl)cc5)C(=O)OC4)CC3)cc21`, the MIC50 in test [1] was found to be 15.9 µg/mL (≈ 28.6 µM); in test [2] it was 19.5 µg/mL (≈ 35.1 µM); in test [3], 18.5 µg/mL (≈ 33.3 µM).

For `Cc1ccc(C2=C(OCCN3CCN(c4cc5c(cc4F)c(=O)c(C(=O)O)cn5C4CC4)CC3)COC2=O)cc1`, the figures for the MIC50 in test [1], in test [2] and in test [3] were 0.53 µg/mL (≈ 0.968 µM), 1.9 µg/mL (≈ 3.47 µM) and 0.39 µg/mL (≈ 0.712 µM), respectively.

In the case of `COc1ccc(C2=C(OCCN3CCN(c4cc5c(cc4F)c(=O)c(C(=O)O)cn5C4CC4)CC3)COC2=O)cc1`, the figures for the MIC50 in test [1], in test [2] and in test [3] were 6.5 µg/mL (≈ 11.5 µM), 23.5 µg/mL (≈ 41.7 µM) and 2.6 µg/mL (≈ 4.61 µM), respectively.

As to `O=C1OCC(OCCN2CCN(c3cc4c(cc3F)c(=O)c(C(=O)O)cn4-c3ccc(F)cc3)CC2)=C1c1ccccc1F`, the MIC50 is 0.21 µg/mL (≈ 0.347 µM) in test [1], 0.67 µg/mL (≈ 1.11 µM) in test [2] and 0.2 µg/mL (≈ 0.33 µM) in test [3]. Also, the figures for the IC50 in test [4] and in test [5] were 3690 nM and 2810 nM, respectively.

For the molecule `O=C1OCC(OCCN2CCN(c3cc4c(cc3F)c(=O)c(C(=O)O)cn4C3CC3)CC2)=C1c1ccc(F)cc1`, the MIC50 in test [1] was found to be 0.24 µg/mL (≈ 0.435 µM); in test [2], 0.37 µg/mL (≈ 0.671 µM); in test [3] it was 0.16 µg/mL (≈ 0.29 µM). Also, the IC50 in test [4] stood at 2840 nM; in test [5], 1290 nM.

In the case of `CCn1cc(C(=O)O)c(=O)c2cc(F)c(N3CCN(CCOC4=C(c5ccc(Cl)cc5)C(=O)OC4)CC3)nc21`, the results for the MIC50 in test [1], in test [2] and in test [3] were 24.9 µg/mL (≈ 44.7 µM), 9.6 µg/mL (≈ 17.2 µM) and 13.2 µg/mL (≈ 23.7 µM), respectively.

Take `CCn1cc(C(=O)O)c(=O)c2cc(F)c(N3CCN(CCOC4=C(c5ccccc5F)C(=O)OC4)CC3)cc21`: the results for the MIC50 in test [1], in test [2] and in test [3] were 3.3 µg/mL (≈ 6.12 µM), 2.7 µg/mL (≈ 5 µM) and 2.4 µg/mL (≈ 4.45 µM), respectively.

Regarding `O=C1OCC(OCCN2CCN(c3cc4c(cc3F)c(=O)c(C(=O)O)cn4-c3ccc(F)cc3)CC2)=C1c1ccccc1OCc1ccccc1`, the MIC50 came out at 2.1 µg/mL (≈ 3.03 µM) in test [1], 2.8 µg/mL (≈ 4.04 µM) in test [2] and 0.58 µg/mL (≈ 0.836 µM) in test [3].

On to `O=C1OCC(OCCN2CCOCC2)=C1c1ccc(O)cc1`, for which the IC50 in test [5] is 100 nM.

With `O=C1OCC(OCCN2CCN(c3cc4c(cc3F)c(=O)c(C(=O)O)cn4-c3ccc(F)cc3)CC2)=C1c1cccc(Br)c1`, the MIC50 in test [1] came to 0.39 µg/mL (≈ 0.585 µM); in test [2], 4.4 µg/mL (≈ 6.6 µM); in test [3], 0.43 µg/mL (≈ 0.645 µM).

As for `O=C1OCC(OCCN2CCN(c3cc4c(cc3F)c(=O)c(C(=O)O)cn4C3CC3)CC2)=C1c1ccc(Cl)cc1`, the MIC50 in test [1] was 0.49 µg/mL (≈ 0.863 µM); in test [2], 1.3 µg/mL (≈ 2.29 µM); in test [3] it was 0.16 µg/mL (≈ 0.282 µM).

On to `O=C1OCC(OCCN2CCN(c3cc4c(cc3F)c(=O)c(C(=O)O)cn4-c3ccc(F)cc3)CC2)=C1c1ccc(Cl)cc1`, for which the MIC50 in test [1] worked out at 7.8 µg/mL (≈ 12.5 µM); in test [2] it was 1.7 µg/mL (≈ 2.73 µM); in test [3], 0.51 µg/mL (≈ 0.82 µM).
